The text below walks through data of ChEMBL document CHEMBL3525935, “Inhibition of P-glycoprotein leads to improved oral bioavailability of compound K, an anticancer metabolite of red ginseng extract produced by gut microflora” (Drug Metab Dispos, 2012).

The source made the active and inactive calls. No cut-off for these calls is given here.

One data set relates to LM1. As to the kind of experiment: Cytotoxicity against mouse LM1 cells assessed as cell growth inhibition upto 100 uM after 48 hrs by MTT assay. The format is functional, cell-based. Summed up: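 LM1 cells, a metastatic line derived from A/J mice, grown in DMEM with 10% FBS, 2 mM glutamine, penicillin/streptomycin and 1% nonessential amino acids. Seeded at 5×10^3 cells/well in 96-well plates, fed daily, and used 2–3 days after seeding.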

Data set [1] deals with MDR1. The experiment in a line: Efflux ratio of permeability from basolateral to apical side over apical to basolateral side in MDCK2-MDR1 cells at 2 uM. The format is ADME, cell-based, Canis lupus familiaris. To be noted: dog, MDCK-MDR1. Summed up:
(§1)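 Monolayers of Caco-2 (TC7; TEER >445 Ω/cm² for quality control), parental MDCKII, or MDR1-MDCKII cells. Bidirectional transport of 2 μM substrate in HBSS, pH 7.4 on both sides. Outputs were Pa-b, Pb-a and efflux ratio Pb-a/Pa-b, plus mass-balance recovery. Intracellular amount was measured at the end of transport and normalised to lysate protein (BCA). Three independent experiments.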

The subject of data set [2] is MDR1. The experiment in a line: Permeability across apical to basolateral side in MDCK2-MDR1 cells at 2 uM. Particulars: dog, MDCK-MDR1; read-out: permeability. The format is ADME, cell-based, Canis lupus familiaris, MDCK-II. Summed up:
as §1

The nature of data set [3]: Permeability across apical to basolateral side in human Caco2 cells. To be noted: Caco-2.
Data set [4] is described as follows: Efflux ratio of permeability from basolateral to apical side over apical to basolateral side in human Caco2 cells. To be noted: Caco-2. In general terms: Caco-2 monolayers are a common model of the intestinal barrier.
Data set [5] can be described thus: AUC (0 to infinity) in wildtype FVB mouse at 10 mg/kg, po. The format is ADME, organism-based. Further details: time infinity, dose 10 mg/kg, route oral. Particulars: plasma. Summed up:
(§2)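 Male mice aged 6–10 weeks, MDR1a/b knockout or wild-type FVB, fasted overnight. Single 10 mg/kg gavage dose in an oral suspending vehicle. Ten timed tail-snip blood samples (20–25 μl) were taken under isoflurane. Blood levels were measured by UPLC-MS; the standard curve spanned 19.5 nM–10 μM, with LLOQ 9.8 nM. Five mice per group; mean ± S.D.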

Data set [6] can be described thus: AUC (0 to infinity) in MDR1a/b(-/-) FVB mouse at 10 mg/kg, po. The format is ADME, organism-based. Also noted: time infinity, dose 10 mg/kg, route oral. Particulars: plasma. The method in brief:
as §2

Data set [7] can be described thus: Drug recovery in MDCK2 cells at 2 uM. The format is ADME, cell-based, Canis lupus familiaris, MDCK-II. To be noted: dog, MDCK; read-out: Drug recovery. The method in brief:
as §1

Data set [8] is described as follows: Permeability across apical to basolateral side in human Caco2 cells at 2 uM. The format is ADME, cell-based. To be noted: Caco-2, read-out: permeability. Summed up: as §1
Data set [9] is described as follows: Drug uptake in human Caco2 cells assessed as intracellular level measured per mg of protein at 2 uM in presence of 20 uM cyclosporine A P-gp inhibitor. The format is ADME, cell-based. To be noted: caco-2, 2 µM. The method in brief: (§3)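 Caco-2 (TC7) monolayers, 2 μM substrate transported in HBSS at pH 7.4. Cyclosporine A (20 μM) or verapamil (50 μM) was added to the apical side. Intracellular amount was measured at the end of transport and normalised to lysate protein (BCA), in nmol/mg. Three independent experiments.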

The nature of data set [10]: AUC (0 to time) in MDR1a/b(-/-) FVB mouse at 10 mg/kg, po. The format is ADME, organism-based. Further details: dose 10 mg/kg, route oral. Particulars: plasma. Summed up:
as §2

The nature of data set [11]: Permeability across basolateral to apical side in human Caco2 cells at 2 uM. The format is ADME, cell-based. To be noted: Caco-2, read-out: permeability. The method in brief:
as §1

Data set [12] can be described thus: Cmax in MDR1a/b(-/-) FVB mouse at 10 mg/kg, po. Further details: dose 10 mg/kg, route oral. The format is ADME, organism-based. To be noted: in vivo. Summed up: as §2
Data set [13] in a line: Mean residence time (infinity) in wildtype FVB mouse at 10 mg/kg, po. The format is ADME, organism-based. Also noted: dose 10 mg/kg, route oral. To be noted: in vivo. Summed up: as §2
Data set [14] is described as follows: Cytotoxicity against mouse LM1 cells assessed as cell growth inhibition after 48 hrs by MTT assay. To be noted: LM1, 48 h. The format is functional, cell-based. (Formazan colour is commonly taken as a measure of viable cells.)
The nature of data set [15]: Drug recovery in human Caco2 cells at 2 uM. The format is ADME, cell-based. To be noted: Caco-2, read-out: Drug recovery. The method in brief: as §1
The nature of data set [16]: Mean residence time (infinity) in MDR1a/b(-/-) FVB mouse at 10 mg/kg, po. Also noted: dose 10 mg/kg, route oral. The format is ADME, organism-based. Particulars: in vivo. The method in brief:
as §2

Data set [17] is described as follows: Drug elimination rate in MDR1a/b(-/-) FVB mouse at 10 mg/kg, po. The format is ADME, organism-based. Also noted: dose 10 mg/kg, route oral. To be noted: in vivo. Summed up:
as §2

Data set [18] in a line: Tmax in MDR1a/b(-/-) FVB mouse at 10 mg/kg, po. The format is ADME, organism-based. Also noted: dose 10 mg/kg, route oral. To be noted: in vivo. Summed up: as §2
Data set [19] can be described thus: Oral bioavailability in rat. The format is ADME, organism-based. Particulars: in vivo.
Data set [20] is described as follows: Permeability across basolateral to apical side in MDCK2 cells at 2 uM. The format is ADME, cell-based, Canis lupus familiaris, MDCK-II. Particulars: dog, MDCK; read-out: permeability. The method in brief: as §1
Data set [21] in a line: Tmax in wildtype FVB mouse at 10 mg/kg, po. Further details: dose 10 mg/kg, route oral. To be noted: in vivo. The format is ADME, organism-based. Summed up: as §2
Data set [22] in a line: Drug uptake in MDCK2-MDR1 cells assessed as intracellular level measured per mg of protein at 2 uM. Particulars: dog, mdck-ii. The format is ADME, cell-based, Canis lupus familiaris. The method in brief: as §1
Data set [23] concerns MDR1. The experiment in a line: Permeability across basolateral to apical side in MDCK2-MDR1 cells at 2 uM. The format is ADME, cell-based, Canis lupus familiaris, MDCK-II. To be noted: dog, MDCK-MDR1; read-out: permeability. Summed up:
as §1

The nature of data set [24]: Cmax in wildtype FVB mouse at 10 mg/kg, po. Particulars: in vivo. The format is ADME, organism-based. Further details: dose 10 mg/kg, route oral. The method in brief: as §2
Data set [25] in a line: Drug uptake in human Caco2 cells assessed as intracellular level measured per mg of protein at 2 uM. The format is ADME, cell-based. To be noted: caco-2, 2 µM. Summed up: as §1
Data set [26] in a line: Drug uptake in human Caco2 cells assessed as intracellular level measured per mg of protein at 2 uM in presence of 50 uM verapamil P-gp inhibitor. The format is ADME, cell-based. Particulars: caco-2, 2 µM. The method in brief: as §3
The nature of data set [27]: Efflux ratio of permeability from basolateral to apical side over apical to basolateral side in MDCK2 cells at 2 uM. The format is ADME, cell-based, Canis lupus familiaris, MDCK-II. To be noted: dog, MDCK. Summed up:
as §1

Data set [28] can be described thus: Permeability across apical to basolateral side in MDCK2 cells at 2 uM. The format is ADME, cell-based, Canis lupus familiaris, MDCK-II. To be noted: dog, MDCK; read-out: permeability. The method in brief:
as §1

Data set [29] has as its system MDR1. As to the kind of experiment: Drug recovery in MDCK2-MDR1 cells at 2 uM. The format is ADME, cell-based, Canis lupus familiaris, MDCK-II. To be noted: dog, MDCK-MDR1; read-out: Drug recovery. The method in brief:
as §1

Data set [30] in a line: Drug uptake in MDCK2 cells assessed as intracellular level measured per mg of protein at 2 uM. Particulars: dog, mdck-ii. The format is ADME, cell-based, Canis lupus familiaris. The method in brief: as §1
Data set [31] can be described thus: AUC (0 to time) in wildtype FVB mouse at 10 mg/kg, po. The format is ADME, organism-based. Also noted: dose 10 mg/kg, route oral. To be noted: plasma. Summed up:
as §2

Data set [32] in a line: Half life in MDR1a/b(-/-) FVB mouse at 10 mg/kg, po. The format is ADME, organism-based. Also noted: dose 10 mg/kg, route oral. To be noted: in vivo. The method in brief: as §2
The nature of data set [33]: Half life in wildtype FVB mouse at 10 mg/kg, po. The format is ADME, organism-based. To be noted: in vivo. Further details: dose 10 mg/kg, route oral. Summed up:
as §2

A short description of data set [34]: Drug elimination rate in wildtype FVB mouse at 10 mg/kg, po. The format is ADME, organism-based. Also noted: dose 10 mg/kg, route oral. Particulars: in vivo. Summed up:
as §2

Data set [35] can be described thus: Efflux ratio of permeability from basolateral to apical side over apical to basolateral side in human Caco2 cells at 2 uM. The format is ADME, cell-based. Particulars: Caco-2. The method in brief:
as §1

Turning to `CC(C)=CCC[C@](C)(O[C@@H]1O[C@H](CO)[C@@H](O)[C@H](O)[C@H]1O)[C@H]1CC[C@]2(C)[C@@H]1[C@H](O)C[C@@H]1[C@@]3(C)CC[C@H](O[C@@H]4O[C@H](CO)[C@@H](O)[C@H](O)[C@H]4O)C(C)(C)[C@@H]3CC[C@]12C`, the “growth inhibition (GI)” value in the data set with LM1 is “inactive”.
The term efflux ratio denotes a quotient of directional permeabilities that is used to spot active efflux. For `C[C@H]1O[C@@H](O[C@H]2[C@@H](O)C[C@H](O[C@H]3[C@@H](O)C[C@H](O[C@H]4CC[C@@]5(C)[C@H](CC[C@@H]6[C@@H]5C[C@@H](O)[C@]5(C)[C@@H](C7=CC(=O)OC7)CC[C@]65O)C4)O[C@@H]3C)O[C@@H]2C)C[C@H](O)[C@@H]1O` [DIGOXIN], the efflux ratio at 2 µM with MDR1 [1] amounted to 64. Moreover, the Papp A→B at 2 µM with MDR1 [2] came out at 0.298 ×10⁻⁶ cm/s. Also, the Papp A→B in [3] came to 1.48 ×10⁻⁶ cm/s. The efflux ratio in [4] came out at 21.
A word on the AUC(0-inf): it is total exposure, with the tail of the curve extrapolated. The term AUC denotes concentration integrated over time. A lower AUC goes with less exposure. One may read the Cmax as the highest concentration seen after dosing. As usually defined, the MRT inf is the average time that molecules of a dose stay in the body. In general, IC50 refers to the point on the concentration scale where inhibition reaches its midpoint. A word on the Tmax: it is the time at which the peak concentration occurs. A word on the bioavailability: it is dose-corrected exposure relative to a reference, in per cent. Read a low bioavailability as poor availability. In general, half-life refers to how long it takes for the measured level to halve. For `CC(C)=CCC[C@](C)(O[C@@H]1O[C@H](CO)[C@@H](O)[C@H](O)[C@H]1O)[C@H]1CC[C@]2(C)[C@@H]1[C@H](O)C[C@@H]1[C@@]3(C)CC[C@H](O)C(C)(C)[C@@H]3CC[C@]12C`, the AUC(0-inf) in data set [5] was found to be 0.75 µM·h; in data set [6], 17.6 µM·h. Besides, the recovery at 2 µM (in data set [7]; in data set [15]; in the data set on MDR1 [29]) was 85% throughout. Besides, the figures for the Papp A→B at 2 µM (in [8]; in [28]; with MDR1 [2]) were 1.16 ×10⁻⁶ cm/s, 0.58 ×10⁻⁶ cm/s and 1.84 ×10⁻⁶ cm/s, respectively. The Drug uptake in [9] was determined as 0.15 nmol/mg; in data set [22], 0.08 nmol/mg; in [25] it was 0.01 nmol/mg; in data set [26], 0.5 nmol/mg; in [30], 0.27 nmol/mg. Moreover, the AUC came out at 7.7 µM·h in data set [10] and 0.66 µM·h in data set [31]. For the same compound, the Papp B→A at 2 µM was found to be 31 ×10⁻⁶ cm/s in [11], 1.13 ×10⁻⁶ cm/s in data set [20] and 33.6 ×10⁻⁶ cm/s in the data set on MDR1 [23]. Moreover, the Cmax was determined as 530 nM in [12] and 130 nM in data set [24]. Moreover, the efflux ratio at 2 µM with MDR1 [1] came to 18.2; in data set [27] it was 1.8; in [35], 26.6. Moreover, the MRT inf in data set [13] was found to be 7.82 h; in data set [16], 30.7 h. Further, the IC50 in data set [14] turned out to be 18.4 µM. Besides, the figures for the k el in data set [17] and in [34] were 1.11e-05 s⁻¹ and 3.61e-05 s⁻¹, respectively. Moreover, the time to peak (Tmax) in data set [18] came to 5.6 h; in data set [21], 2.8 h. Moreover, the bioavailability in [19] was 5%. For the same compound, the half-life in data set [32] was 1120 min; in [33], 352 min.
